We go through ten molecules from ChEMBL document CHEMBL2176895, “Bacterial reduction as means for colonic drug delivery: can other chemical groups provide an alternative to the azo bond?” (J Med Chem, 2012).

One series in a line: Drug metabolism in Sprague-Dawley rat cecal contents assessed as colonic bacteria-mediated rate for final reduction product formation relative to sulfasalazine reduction rate. It counts as ADME.
Conditions: not given; call rule not given here
In outline:
(§1)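 The reduction was followed by reversed-phase HPLC with photodiode-array detection on a C18 column at 30 °C and 1 mL/min. Elution used a gradient of methanol against 50 mM potassium phosphate buffer, pH 6.8, containing 0.1% tetrabutylammonium hydroxide.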
On to `CN(C)c1ccc([N+](=O)[O-])cc1C(=O)O`, for which the Ratio came out at 0.724. With `O=C(O)c1cc([N+](=O)[O-])ccc1O`, the Ratio turned out to be 0.45. Still for that read-out and setting: with `Cc1ccc([N+](=O)[O-])cc1C(=O)O` the figure was 0.603; with `O=C(O)c1cc([N+](=O)[O-])ccc1Cl`, 1.013. Same read-out and setting: with `O=C(O)c1ccc([N+](=O)[O-])cc1C(=O)O` the figure was 0.113; with `O=C(O)c1cc(C(=O)O)cc([N+](=O)[O-])c1`, 0.128; with `O=C(O)c1cc([N+](=O)[O-])cc(C(F)(F)F)c1`, 1.222.

As for `O=C(O)c1cccc([N+](=O)[O-])c1`, the Ratio is reported as 0.759.

The nature of the next series: Drug metabolism in Sprague-Dawley rat cecal contents assessed as accumulation of colonic bacteria-mediated final reduction product level at 2 mM. It counts as ADME. The note with it: 2000 µM. In outline:
as §1
As for `O=C(O)c1cc([N+](=O)[O-])ccc1O`, the Drug metabolism entry is on record as “Active”. In the case of `O=C(O)c1cc(SSc2ccc(O)c(C(=O)O)c2)ccc1O`, the Drug metabolism entry is reported as “Active”. `O=C(O)c1cc(/N=N/c2ccc(O)c(C(=O)O)c2)ccc1O` [OLSALAZINE]: the Drug metabolism result is “Active”.
